In ChEMBL document CHEMBL3608272, “Design, synthesis and anticancer properties of novel oxa/azaspiro[4,5]trienones as potent apoptosis inducers through mitochondrial disruption” (2015):

How the values were obtained:
Format in all cases: functional
MCF7 = assay: Anti-proliferative activity against human MCF7 cells incubated for 48 hrs by SRB assay; conditions: MCF7, 48 h
How it was run: (§1)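 SRB assay. Cells in DMEM with 10% FBS were seeded and grown 24 h at 37 °C in CO2. Compounds were diluted from a 10 mM DMSO stock to 1, 5 and 10 µM, with DMSO at most 0.1%, and exposed 48 h. Cells were fixed with 10% TCA for 60 min at 4 °C and stained 20 min at room temperature with 0.4% SRB in 1% acetic acid. Dye was eluted with 10 mM trizma base and absorbance read at 540 nm. Run in triplicate; GI50 given as mean ± SD of three determinations.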

DU-145 = assay: Anti-proliferative activity against human DU145 cells incubated for 48 hrs by SRB assay; conditions: DU-145, 48 h; how it was run: as §1
A549 = assay: Anti-proliferative activity against human A549 cells incubated for 48 hrs by SRB assay; conditions: A549, 48 h
HepG2 = assay: Anti-proliferative activity against human HepG2 cells incubated for 48 hrs by SRB assay; conditions: HepG2, 48 h; how it was run: as §1

Row | SMILES | GI50 (MCF7) [µM] | GI50 (DU-145) [µM] | GI50 (A549) [µM] | GI50 (HepG2) [µM]
1 | COc1ccc(C2=C(c3ccccc3)C3(C=CC(=O)C=C3)OC2=O)cc1 | 1.8 | 4.1 | 7.3 | 3.4
2 | O=Cc1ccc(C2=C(c3ccccc3)C3(C=CC(=O)C=C3)OC2=O)s1 | 3.4 | 4 | 4.6 | 2.6
3 | CN1C(=O)C(c2cc3ccccc3s2)=C(c2ccccc2)C12C=CC(=O)C=C2 | 4.2 | 9 | 18.8 | 7.2
4 | CC/C(=C(\c1ccccc1)c1ccc(OCCN(C)C)cc1)c1ccccc1 [TAMOXIFEN] | 8 | 19.3 | 24.4 | 
5 | COc1cccc2c1C(=O)c1c(O)c3c(c(O)c1C2=O)C[C@@](O)(C(=O)CO)C[C@@H]3O[C@H]1C[C@H](N)[C@H](O)[C@H](C)O1 [DOXORUBICIN] | 1.6 | 0.95 | 1.9 | 1.4

Second part, the compound after the results:

Row | GI50 (MCF7) [µM] | GI50 (DU-145) [µM] | GI50 (A549) [µM] | GI50 (HepG2) [µM] | SMILES
6 | 7.4 | 12.1 | 21.1 | 10.4 | Cc1ccc(C2=C(c3ccccc3)C3(C=CC(=O)C=C3)N(C)C2=O)cc1Cl
7 | 9.9 | 14 | 27.6 | 10.5 | CN1C(=O)C(c2cccc(Cl)c2Cl)=C(c2ccccc2)C12C=CC(=O)C=C2
8 | 6.7 | 16.3 | 30.2 | 19.6 | CN1C(=O)C(c2ccc3c(c2)OCO3)=C(c2ccccc2)C12C=CC(=O)C=C2
9 | 8.2 | 15.5 | 22.5 | 9.2 | CN1C(=O)C(c2ccccc2)=C(c2ccccc2)C12C=CC(=O)C=C2
10 | 7.6 | 11.5 | 13.6 | 7.7 | CN1C(=O)C(c2ccc(CO)cc2)=C(c2ccccc2)C12C=CC(=O)C=C2
11 | 52.7 | 91.2 | 126 | 62.8 | CN1C(=O)C(c2ccoc2)=C(c2ccccc2)C12C=CC(=O)C=C2
12 | 11.1 | 18.2 | 36.2 | 12.7 | CN1C(=O)C(c2ccc(C=O)cc2)=C(c2ccccc2)C12C=CC(=O)C=C2
13 | 2.4 | 6.3 | 17.3 | 6.12 | CN1C(=O)C(c2cccc3ccccc23)=C(c2ccccc2)C12C=CC(=O)C=C2
